Laboratory results published in PubChem BioAssay AID504383 (The Scripps Research Institute Molecular Screening Center, 2011).
Out of some 2,500 compounds screened, about 1,200 (48%) were called active. So high a share suggests a set chosen from earlier hits. This is one part of the list. Values without a mark were called inactive.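 The calls were made as follows: active = mean activation above the low control average plus 3 SD, as set in the primary screen (cut at about 12% in these data); inactive = the rest.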

target: Troponin I, cardiac muscle (Homo sapiens) + Troponin T, cardiac muscle (Homo sapiens) + Troponin C, slow skeletal and cardiac muscles (Homo sapiens) (UniProt P19429+P45379+P63316); assay: calcium sensitizers of cardiac thin filaments – biochemical, IANBD-TnC fluorescence, triplicate, confirmation (AID 504383); settings: IANBD-labeled cardiac RTF, Ca2+ sensitivity fluorescence; at 7.2 µM; stronger effect = higher value; scaled from EC20 to saturating calcium; tested at EC20 calcium, 0.472 mM;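 also: 0% = DMSO at 0.472 mM calcium and 100% = DMSO at 2.9 mM calcium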
Method in brief: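 Material: labelled regulated thin filaments; Reagent: 0.472 mM calcium; Incubation: 15 min compound incubation with filaments at 25 °C; Detection: filament fluorescence intensity; Evaluation: fluorescence increase normalised to calcium controls; Benchmarks: low control EC20 calcium, high control EC100 calcium.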

| SMILES | activation |
| --- | --- |
| CCOC(=O)C1(Cc2cccc(OC)c2)CCCN(Cc2nccn2CC)C1 (stereo unspecified) | 6.61% |
| Cc1ccc(-n2c(C)n[nH]c2=S)cc1 | 6.67% |
| CCOC(=O)c1sc(-c2ccc(F)cc2)cc1NC(=O)Nc1ccccc1OC | 37.5% (active) |
| Cc1cc(NS(C)(=O)=O)c(=O)n(Cc2cccc(F)c2)c1 | 0.31% |
| C#CCN1C(=O)S/C(=C/C=C/c2ccc(N(C)C)cc2)C1=O | 9.72% |
| Cc1c(O)c(=O)c2ccccc2n1C | 16.4% (active) |
| COc1ccc(-c2c3c(=O)n(C)c(=O)n(C)c3cn2-c2cccc(OC)c2)cc1 | 1.1% |
| COc1cccc(C2C3CN(C)CC=C3C(C#N)=C(N)C2(C#N)C#N)c1OC (stereo unspecified) | 8.43% |
| O=C(NCC(=O)N(CC1CCCO1)C1(C(=O)NC2CCCCC2)CCCCC1)c1ccccc1 (stereo unspecified) | 8.78% |
| Cn1c(=O)cc(N)n(Cc2ccccc2)c1=O | 42.5% (active) |
| CCN(CC)CCN1C(=O)c2cccc3cc(N)cc(c23)C1=O | 128% (active) |
| COc1ccc(C(=O)Nc2ccccc2-c2ccccc2)cc1Cl | 11% |
| COc1cc(C2C=C(c3cccs3)Nc3ncnn32)cc(OC)c1OC (stereo unspecified) | 12.2% (active) |
| CCCc1ccc(OCc2ccc(C(=O)NN)o2)c(OC)c1 | 7.64% |
| CCOC(=O)/C(=C/C=C1\Sc2cc(C)c(C)cc2N1CC)C(C)=O | 4.3% |
| CCN(CC)c1ccc(/C=C2/SC(=O)N(C(C)C)C2=O)o1 | 15.2% (active) |
| Cc1ccc2nc(/C(C#N)=C\c3ccc(N4CCOCC4)o3)[nH]c2c1 | 44.2% (active) |
| COC(=O)c1sccc1Oc1ccc(Cl)cc1N1C(=O)CCC1=O | 8.17% |
| COc1ccc(NC(=O)Cc2ccccc2)cn1 | 9.43% |
| Cc1ccc(C(=O)N2C(=O)C(c3ccccc3)Oc3ccccc32)cc1 (stereo unspecified) | 5.01% |
| COc1cc(/C=C/C=C2/CC/C(=C/C=C/c3ccc(O)c(OC)c3)C2=O)ccc1O | 19.4% (active) |

| SMILES | activation |
| --- | --- |
| CCOC(=O)c1c(NC(=O)c2ccno2)c2cc([N+](=O)[O-])ccc2n1C | 4.78% |
| CSc1c(CC(=O)NCCO)n(C)c2ccccc12 | 23.2% (active) |
| O=C(/C=C/c1ccccc1[N+](=O)[O-])Nc1cccnc1 | 5.57% |
| CC(Sc1nnc(NCc2ccccc2)s1)C(=O)Nc1ccc2c(c1)C(=O)c1ccccc1C2=O (stereo unspecified) | 137% (active) |
| C#Cc1ccc([C@@H]2C=C(C(=O)OCC=C)O[C@H](OCCCCO)C2)cc1 | 9.72% |
| N#Cc1ccc(S(=O)(=O)NC2CCN(Cc3ccccc3)CC2)cc1 | 9.61% |
| Cc1cccc(CSc2ccc(-c3ccco3)nn2)c1 | -0.44% |
| O=C(Nc1ccc2c(c1)OCCO2)c1cccc(Cl)c1Cl | 77.8% (active) |
| CCc1cc[n+](-c2nc3ccccc3nc2[N-]S(=O)(=O)c2ccc(Br)s2)cc1 | -1.89% |
| O=C1CC(c2cccc(Oc3ccccc3)c2)NC(=O)N1 (stereo unspecified) | 6.43% |
| NC(=O)NC(=O)COC(=O)c1cccc(NS(=O)(=O)/C=C/c2ccccc2)c1 | 38.6% (active) |
| O=C(Cn1cnc2ccccc2c1=O)c1ccc(Br)cc1 | 424% (active) |
| Cc1cc(=O)oc2cc(OCC(=O)OCC(=O)NC(C)C)ccc12 | 14.7% (active) |
| C=CCNC(=O)NC(=O)COC(=O)CC(NC(N)=O)c1ccc(Cl)cc1 (stereo unspecified) | 154% (active) |
| O=C(N/N=C/c1ccc2c(c1)OCO2)/C(=C/c1ccc2c(c1)OCO2)NC(=O)c1ccccc1 | 11.7% (active) |
| COc1ccc(N2C(=O)c3cccc4c(N(C)CCO)ccc(c34)C2=O)cc1 | 4.11% |
| CCN(c1ccc(N=Cc2c(O)n(Cc3ccc(OC)cc3)c(=O)c3ccccc23)cc1)C(C)C | 9.81% |
| Cc1ccc(S(=O)(=O)N2CCOCC2)cc1C(=O)N1C(=O)c2cccc(N)c2C1=O | 8.84% |
| O=C(O)c1cccc2c1C(=O)c1ccc(N3CCCC3)cc1S2(=O)=O | 6.28% |
| COc1ccc2[nH]c3c(c2c1)CCN1C(=O)C(CC(=O)NCCCn2ccnc2)C[C@H](C(=O)N2CCCCC2)[C@@]31C (stereo partly specified) | 6.39% |
| CN1CCN(c2ccc(-c3cccc(NC(=O)COc4ccccc4)c3)nn2)CC1 | 25% (active) |

| SMILES | activation |
| --- | --- |
| COc1cccc(CNC(=O)CN(C)S(=O)(=O)c2ccc3c(c2)c(=O)n(C)c(=O)n3C)c1 | 11.5% |
| Cc1cc(C)n(C2CCCCC2OC(=O)CCc2ccccc2)n1 (stereo unspecified) | 35.8% (active) |
| CCn1nc(-c2ccccc2)c2nc3ccccc3nc21 | 26.2% (active) |
| COc1cccc(C2C=C(c3ccc(Br)s3)Nc3ncnn32)c1OC (stereo unspecified) | 5.02% |
| COc1ccccc1N1CCN(C(=O)c2ccc(Cn3c(=O)[nH]c4ccsc4c3=O)cc2)CC1 | 125% (active) |
| CC1=N/C(=C/c2ccc([N+](=O)[O-])cc2)C(=O)N1c1ccc(Cl)cc1Cl | 6.42% |
| N#C/C(=C\c1ccc(O)c(O)c1)C(=O)NCCCc1ccccc1 | 4.22% |
| COC(=O)c1cc(NC(=O)c2ccccc2)c(=O)oc1/C=C/Nc1ccc(Oc2ccccc2)cc1 | 47.1% (active) |
| C=CCN1C(=O)c2cccc3c(N4CCCCC4)ccc(c23)C1=O | 15.9% (active) |
| COc1ccc(C(=O)c2sc3nc(C)cc(-c4cccs4)c3c2N)cc1OC | 4.99% |
| NC(=O)c1ccccc1N/C=C/C(=O)c1ccc(Cl)cc1Cl | 19% (active) |
| O=C1S/C(=C\c2ccc(N3CCOCC3)o2)C(=O)N1Cc1ccc(F)cc1 | 3.92% |
| COC(=O)c1c(NC(=O)c2ccnn2C)sc(C)c1C | 5.98% |
| COC(=O)c1cnn2c(C(F)(F)F)cc(-c3ccco3)nc12 | 4.76% |
| Cc1c(N=C2N=C(NC(=O)Nc3ccc(Cl)cc3)c3ccccc32)c(=O)n(-c2ccccc2)n1C | 58.8% (active) |
| CN(/N=C/c1ccc(O)cc1O)c1ncc(C(F)(F)F)cc1Cl | 6.15% |
| CC(=O)Nc1ccc(S(=O)(=O)Nc2nc3ccccc3nc2Nc2ccc(N)cc2)cc1 | 5.97% |
| O=C1NC(=Nc2ccccc2Cl)S/C1=C\c1cc([N+](=O)[O-])ccc1O | 20.8% (active) |
| CCc1ccc(/C=C2/C(=O)N(C)C(=S)N2CC(=O)OC)s1 | 11.7% (active) |
